ARNT TACC3 PPI: disruptors of human ARNT/TACC3 interaction. inhibition, % at 9.99 µM. AlphaScreen His-ARNT PAS-B/GST-TACC3 binding, luminescence; TACC3 fragment carries E629A point mutation. 390,000 tested, 0.66% active. AID 623870. Q9Y6A5;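 active = mean inhibition of replicates at least 50% and at least half of replicates each reaching 50%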;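 note: 0% = complete ARNT plus TACC3 wells and 100% = ARNT alone without TACC3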
MLL AF4-AF9 inh: MLL-AF4/AF9 protein interaction inhibition; P42568; inhibition, % at 10 µM; AlphaScreen, biotin-AF4 peptide binding to FLAG-AF9; 350,000 tested, 0.47% active;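 active = every replicate reaching a set inhibition limit, whatever the replicate mean, cut at about 25% in these data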;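 note: 0% = plate neutral control median and 100% = total signal loss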
Target sequence (P42568 whole entry, looked up): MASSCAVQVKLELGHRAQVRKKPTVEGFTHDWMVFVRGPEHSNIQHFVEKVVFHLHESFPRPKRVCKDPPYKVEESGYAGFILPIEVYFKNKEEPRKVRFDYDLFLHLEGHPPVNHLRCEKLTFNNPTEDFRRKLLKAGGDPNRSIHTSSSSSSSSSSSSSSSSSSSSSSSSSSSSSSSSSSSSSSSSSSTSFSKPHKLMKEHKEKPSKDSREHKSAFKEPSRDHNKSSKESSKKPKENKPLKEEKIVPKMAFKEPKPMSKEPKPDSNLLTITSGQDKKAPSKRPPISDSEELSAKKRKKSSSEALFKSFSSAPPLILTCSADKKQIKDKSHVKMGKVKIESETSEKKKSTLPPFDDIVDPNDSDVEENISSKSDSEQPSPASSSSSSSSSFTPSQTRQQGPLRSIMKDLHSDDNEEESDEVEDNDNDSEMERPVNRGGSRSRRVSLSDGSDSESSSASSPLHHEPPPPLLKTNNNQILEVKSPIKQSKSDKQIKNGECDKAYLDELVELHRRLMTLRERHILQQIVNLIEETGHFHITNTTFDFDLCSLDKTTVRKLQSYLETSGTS
ERp5 block: ERp5 (human) disulfide isomerase inhibition; AID 651711; Q15084; ERp5 insulin aggregation, absorbance 650 nm, 90 min; inhibition, % at 9.99 µM; 350,000 tested, 0.05% active;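 active = mean replicate inhibition above about 25%, with every replicate also reaching it, limit read from the data, passing the limit was not always enough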
FN deposition inh: fibronectin deposition inhibition; AH1F fibroblasts, Alexa488-fibronectin deposition fluorescence, overnight; inhibition, % at 12.6 µM; 350,000 tested, 0.086% active;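 active = mean inhibition across replicates of 30% or more, regardless of how many single replicates reach that level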;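 note: positive control wells lacked labelled fibronectin entirely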
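material = AH1F fibroblast monolayer depositing Alexa488-labelled fibronectin into matrix | amount = 10000 AH1F cells/well | buffer or medium = DMEM plus 2% serum, read in PBS | incubation = 1 h cell adhesion before compound, then overnight fibronectin incubation | detection = fluorescence at 485 nm excitation, 525 nm emission | evaluation = percent inhibition as loss of matrix-bound fibronectin fluorescence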
PDI inh: PDI (human) enzyme inhibition; inhibition, % at 10 µM; 350,000 tested, 0.052% active; P07237; PDI insulin aggregation turbidity, A650, 90 min; AID 588391;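 active = mean inhibition across replicates of 30% or more, whatever share of single replicates reach that level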
FGF22 binding: shifts melting point of recombinant human FGF22; 340,000 tested, 1.5% active; activity (Tm shift, normalised), % at 9.99 µM; recombinant FGF22 thermal shift, SYPRO orange fluorescence; percent of sucrose octasulfate shift, DMSO zero;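 active = mean Tm shift, scaled 0 neutral to 100 positive control, at about 1.3% or above, every replicate too, limit read from the data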
* marks the source's active call; other numbers are inactive results. An excerpt weighted towards active compounds, which were near 2.1% of everything screened.

For O=C(C[C@@H]1C=C[C@H](NC(=O)c2cccc(F)c2)[C@@H](CO)O1)NCc1ccc(Oc2ccccc2)cc1 the results were ARNT TACC3 PPI -34, MLL AF4-AF9 inh -9, ERp5 block 0 and FGF22 binding 0.
O=C(Nc1cc(Cl)ccc1-n1cncn1)c1cncc(Br)c1 was read as ARNT TACC3 PPI -15, MLL AF4-AF9 inh 0, ERp5 block 2, FN deposition inh 4 and PDI inh 4.
For COc1cc(CNCCN2CCOCC2)ccc1OCC(=O)NC(C)(C)C the results were ARNT TACC3 PPI 2, MLL AF4-AF9 inh -2, ERp5 block 4, FN deposition inh -9, PDI inh -1 and FGF22 binding 43*.
NS(=O)(=O)c1ccc(CCNC(=O)c2ccc(Br)s2)cc1 was read as ARNT TACC3 PPI -2, MLL AF4-AF9 inh 1, ERp5 block -3, FN deposition inh 4, PDI inh 1 and FGF22 binding 43*.
Fc1ccccc1-c1cc2ccccc2cn1 was read as ARNT TACC3 PPI 0, MLL AF4-AF9 inh -4, ERp5 block 2, FN deposition inh -13, PDI inh 15 and FGF22 binding 44*.
Screening Cn1cccc1-c1cc(C(=O)N/N=C/C=C/c2ccccc2)[nH]n1 returned ARNT TACC3 PPI 15, MLL AF4-AF9 inh 19, ERp5 block -1, FN deposition inh 2, PDI inh -1 and FGF22 binding 1.7*.
COc1ccccc1C#Cc1ccc([C@@H]2[C@@H](CO)N3CCCCN(C(=O)C4CCCC4)C[C@H]23)cc1 was read as ARNT TACC3 PPI 7, MLL AF4-AF9 inh 0, ERp5 block 2 and FGF22 binding 0.
C[C@H](NC(=O)C[C@H]1C[C@H]2c3cc(NC(=O)Cc4ccncc4)ccc3O[C@H]2[C@@H](CO)O1)c1ccccc1 was read as ARNT TACC3 PPI 2, MLL AF4-AF9 inh 3, ERp5 block 0 and FGF22 binding 0.
COCCNS(=O)(=O)c1ccc2c3c(cccc13)C(=O)N2C was read as ARNT TACC3 PPI 1, MLL AF4-AF9 inh -1, ERp5 block -6, FN deposition inh 7, PDI inh 0 and FGF22 binding 43*.
Screening COc1ccc(O)c(/C=N/Nc2nc3ccccc3[nH]2)c1 returned ARNT TACC3 PPI -13, MLL AF4-AF9 inh 17, ERp5 block -3, FN deposition inh 2 and PDI inh -3.
`C[C@H](CO)N1C[C@H](C)[C@H](CN(C)C(=O)Cc2ccncc2)Oc2cc(C#CC3CCCCC3)ccc2S1(=O)=O` gave ARNT TACC3 PPI 7, MLL AF4-AF9 inh 4, ERp5 block 5 and FGF22 binding 0.
`COc1ccc(NC(=O)N(C)C[C@H]2Oc3ccc(NS(=O)(=O)c4ccccc4)cc3C(=O)N([C@@H](C)CO)C[C@@H]2C)cc1` gave ARNT TACC3 PPI -3, MLL AF4-AF9 inh 0, ERp5 block 33* and FGF22 binding 0.
`COc1cccc(Cn2cnc(-c3ccccc3OC)c2-c2cc(C)cc(C)c2)c1` gave MLL AF4-AF9 inh 4, ERp5 block 1, FN deposition inh 2 and FGF22 binding -1.
COCCNC(=O)C[C@H]1CC[C@@H]2[C@H](COC[C@H](O)CN2S(=O)(=O)c2ccccc2C)O1 was read as ARNT TACC3 PPI 4, MLL AF4-AF9 inh -4, ERp5 block -1, FN deposition inh -11 and FGF22 binding 0.
For COC(=O)[C@]1(Cc2ccccc2)N[C@H](CN(C)C(C)=O)[C@@H]2C(=O)N(C)C(=O)[C@@H]21 the results were ARNT TACC3 PPI -8, MLL AF4-AF9 inh 2, ERp5 block 2, FN deposition inh -8, PDI inh 26 and FGF22 binding 1.
`Cc1ccc(S(=O)(=O)N(C)C[C@H]2Oc3ccc(NC(=O)Nc4ccc(C(F)(F)F)cc4)cc3C(=O)N([C@H](C)CO)C[C@H]2C)cc1` gave ARNT TACC3 PPI 5, MLL AF4-AF9 inh 0, ERp5 block -1 and FGF22 binding 2.7*.
For CCC(=O)N1C[C@H](C)[C@H](OC)CN(C)C(=O)c2cc(NC(=O)NC(C)C)ccc2OC[C@@H]1C the results were ARNT TACC3 PPI 2, MLL AF4-AF9 inh 2, ERp5 block -3, FN deposition inh -3 and FGF22 binding 0.
`Cc1ccc(-n2c(C)c(C)c3c(NCCO)ncnc32)cc1` gave ARNT TACC3 PPI 27*, MLL AF4-AF9 inh 6, ERp5 block 3, FN deposition inh 6, PDI inh 1 and FGF22 binding -1.
O=C(NCC1CC1)[C@H]1[C@H](CO)[C@H]2Cn3c(ccc(C4=CCCC4)c3=O)[C@@H]1N2C(=O)C1CC1 was read as ARNT TACC3 PPI 3, MLL AF4-AF9 inh -2, ERp5 block 2 and FGF22 binding 0.
For C=CCc1cc(Cl)ccc1OCCCNC(C)C the results were ARNT TACC3 PPI -8 and PDI inh -4.
For COc1ccc(N=Nc2ccc(N)nc2N)cc1 the results were ARNT TACC3 PPI 11, MLL AF4-AF9 inh 13, ERp5 block 5, FN deposition inh 4, PDI inh 7 and FGF22 binding 0.
`COCC(=O)N1[C@H](CO)[C@@H](c2ccccc2)C12CN(C(=O)c1cccc(F)c1)C2` gave MLL AF4-AF9 inh -7, ERp5 block -1 and FGF22 binding 0.
Screening O=C(CSc1nnc(-c2ccccc2)c(-c2ccccc2)n1)NCC1CCCO1 (stereo not given) returned ARNT TACC3 PPI 5, MLL AF4-AF9 inh 7, ERp5 block 8, FN deposition inh 9, PDI inh -4 and FGF22 binding 43*.
For Cn1c(=O)c2c(nc(NCCNC(=O)c3ccco3)n2Cc2ccc(F)cc2)n(C)c1=O the results were ARNT TACC3 PPI 1, MLL AF4-AF9 inh 1, ERp5 block 0, FN deposition inh -2, PDI inh 2 and FGF22 binding 1.8*.
O=C(CCN1C(=O)/C(=C\c2ccccc2)SC1=S)NCCCN1CCOCC1 was read as ARNT TACC3 PPI 1, MLL AF4-AF9 inh 4, ERp5 block 26*, FN deposition inh -1, PDI inh 4 and FGF22 binding 0.
Screening CCN(CCNC(=O)c1ccc(C#N)cc1)c1cccc(C)c1 returned ARNT TACC3 PPI 13 and PDI inh -5.
Cc1ccc(CC(=O)Nc2ccncc2)cc1 was read as ARNT TACC3 PPI 1, MLL AF4-AF9 inh -1, ERp5 block -1, FN deposition inh 5, PDI inh -1 and FGF22 binding 44*.
For O=C(C[C@@H]1C[C@@H]2c3cc(NC(=O)c4ccc5c(c4)OCO5)ccc3O[C@@H]2[C@H](CO)O1)NCc1ccccn1 the results were ARNT TACC3 PPI 4, MLL AF4-AF9 inh -4, ERp5 block -1 and FGF22 binding 0.
Screening CC1CCN(c2nc(-c3cccnc3)nc3scc(-c4ccccc4)c23)CC1 returned ARNT TACC3 PPI 1, MLL AF4-AF9 inh 0, ERp5 block 0, FN deposition inh 1, PDI inh -6 and FGF22 binding 0.
For CC(C)C#Cc1cnc2c(c1)C(=O)N([C@@H](C)CO)C[C@H](C)[C@@H](CN(C)C(=O)c1ccccc1F)O2 the results were ARNT TACC3 PPI 4, MLL AF4-AF9 inh -1, ERp5 block 1, FN deposition inh -7 and FGF22 binding 0.
`COc1ccc(NC(=S)NCCCn2ccnc2)cc1` gave ARNT TACC3 PPI active and PDI inh 1.

Bioassay records as filed in PubChem BioAssay.
